Laboratory results published in ChEMBL document CHEMBL1671809, “Discovery of phosphoric acid mono-{2-[(E/Z)-4-(3,3-dimethyl-butyrylamino)-3,5-difluoro-benzoylimino]-thiazol-3-ylmethyl} ester (Lu AA47070): a phosphonooxymethylene prodrug of a potent and selective hA(2A) receptor antagonist” (J Med Chem, 2011).
Converted amounts (≈) assume the structure as drawn.

Assays:
Hepatocyte [1] = experiment: Intrinsic clearance in rat hepatocytes at 0.2 uM after 60 mins; assay type: ADME, cell-based, Liver; conditions: 1 h
Outline: (§1)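 Pooled cryopreserved hepatocytes: human (three donors), male Sprague-Dawley rat (two donors), male beagle dog (two donors). Cells at 10^6/mL in DMEM with 5 mM HEPES, 37 C, 15 min preincubation; compound at 0.2 μM. Samples at 0-60 min, depletion by LC-MS/MS. t1/2 scaled to CLint with 120 (human, rat) or 240 (dog) million cells/g liver. n = 1.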

Hepatocyte [2] = experiment: Intrinsic clearance in human hepatocytes at 0.2 uM after 60 mins; assay type: ADME, cell-based, Liver; conditions: 1 h; outline: as §1
Adenosine receptor A2a = Adenosine receptor A2a (Homo sapiens, UniProt P29274); experiment: Displacement of [3H]-ZM241385 from human adenosine A2A receptor expressed in high five cells after 30 mins by scintillation counting
Sequence of Adenosine receptor A2a (P29274 whole entry): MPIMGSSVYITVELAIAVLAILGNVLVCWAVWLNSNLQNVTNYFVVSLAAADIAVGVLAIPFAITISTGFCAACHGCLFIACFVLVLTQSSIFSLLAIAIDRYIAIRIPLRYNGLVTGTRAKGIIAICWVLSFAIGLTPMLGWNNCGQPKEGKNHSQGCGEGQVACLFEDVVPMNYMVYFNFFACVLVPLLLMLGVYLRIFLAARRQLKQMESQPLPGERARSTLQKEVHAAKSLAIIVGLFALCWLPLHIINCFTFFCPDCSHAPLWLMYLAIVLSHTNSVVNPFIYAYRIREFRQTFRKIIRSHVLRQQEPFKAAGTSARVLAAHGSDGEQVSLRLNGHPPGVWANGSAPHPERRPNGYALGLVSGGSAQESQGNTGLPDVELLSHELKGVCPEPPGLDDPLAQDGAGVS

[3] = Terminal half life in Sprague-Dawley rat at 0.5 mg/kg, iv and 1 mg/kg, po; assay type: ADME, organism-based; conditions: in vivo
Outline: (§2)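 Awake Sprague-Dawley rats carrying a carotid catheter were dosed with 0.5 mg/kg iv or 1 mg/kg po in aqueous 25% cremophore, n = 3 per route. Ten 100 μL blood samples were collected automatically over 20 h. Plasma was assayed by HTLC-MS/MS. Parameters came from a two-compartment model with first-order absorption (po) and elimination.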

[4] = Aqueous solubility of the compound at pH 7.4; assay type: physicochemical; conditions: buffer
Outline: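 About 5 mg solid was shaken overnight in 1 mL of 25 mM phosphate buffer, pH 7.4, after 3 min sonication; more solid was added if it all dissolved. The suspension was filtered through 0.22 μm PVDF and the solution measured by HPLC against a standard curve.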

Cytochrome P450 2C19 = Cytochrome P450 2C19 (Homo sapiens, UniProt P33261); experiment: Inhibition of recombinant CYP2C19 after 45 mins; assay type: ADME
Sequence of Cytochrome P450 2C19 (P33261 whole entry): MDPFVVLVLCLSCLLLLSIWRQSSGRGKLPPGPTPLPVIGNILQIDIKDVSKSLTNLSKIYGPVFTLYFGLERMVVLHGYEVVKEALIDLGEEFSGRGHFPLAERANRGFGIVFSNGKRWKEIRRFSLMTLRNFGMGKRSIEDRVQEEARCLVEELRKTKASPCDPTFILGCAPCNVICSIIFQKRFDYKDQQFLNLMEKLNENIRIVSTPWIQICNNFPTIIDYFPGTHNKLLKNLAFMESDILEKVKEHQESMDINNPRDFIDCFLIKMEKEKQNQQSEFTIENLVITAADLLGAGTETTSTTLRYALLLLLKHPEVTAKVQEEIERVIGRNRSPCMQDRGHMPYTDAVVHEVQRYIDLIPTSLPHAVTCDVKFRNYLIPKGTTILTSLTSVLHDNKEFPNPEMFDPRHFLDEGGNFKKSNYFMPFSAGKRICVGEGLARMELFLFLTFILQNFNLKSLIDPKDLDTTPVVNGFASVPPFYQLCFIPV
Outline: (§3)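 Recombinant CYP supersomes incubated in phosphate buffer with eight compound concentrations (40-0.02 μM) and fluorogenic substrates. CYP1A2: 7-ethoxy-3-cyanocoumarin 10 μM, 28 min. CYP2C19: same substrate 50 μM, 45 min. CYP2D6: AMMC 3 μM, 45 min. CYP3A4: resorufin benzyl ether 100 μM, 30 min. Fluorescent metabolite read; IC50 relative to uninhibited controls.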

[5] = Volume of distribution at steady state in Sprague-Dawley rat at 0.5 mg/kg, iv and 1 mg/kg, po; assay type: ADME, organism-based; conditions: in vivo, read-out: Vdss; outline: as §2
Mus musculus [6] = experiment: Reversal of haloperidol-induced hypolocomotion in po dosed NMRI mouse administered 30 mins before haloperidol challenge measured for 20 mins; assay type: functional
Outline: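 Male NMRI mice (n = 8/group) were given compound po in 25% cremophor/saline, then haloperidol 0.63 mg/kg sc 30 min later. After 15 min they went into photocell activity boxes, and locomotion was recorded for 20 min. ED50 by sigmoidal fit with top 100 and bottom 0.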

[7] = Intrinsic clearance in dog hepatocytes at 0.2 uM after 60 mins; assay type: ADME, cell-based, Canis lupus familiaris, Liver, Hepatocyte; conditions: 1 h; outline: as §1
Rattus norvegicus = experiment: Cmax in Sprague-Dawley rat at 1 mg/kg, po; assay type: ADME, organism-based; set-up: dose 1 mg/kg, route oral; conditions: in vivo; outline: as §2
Mus musculus [8] = experiment: Displacement of [3H]SCH58261 from po dosed NMRI mouse striatum by liquid scintillation counting; assay type: functional
[9] = Primary phase half life in Sprague-Dawley rat at 0.5 mg/kg, iv and 1 mg/kg, po; assay type: ADME, organism-based; conditions: in vivo; outline: as §2
[10] = Apparent permeability from basolateral to apical side in human Caco2 cells at 1 uM after 21 to 28 days; assay type: ADME, cell-based; conditions: caco-2
Outline: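 Caco-2 cells grown 21-28 days on permeable filters. A 2 mM DMSO stock was diluted into Hanks-HEPES pH 7.4. Dosing solution went into the apical (A-B) or basolateral (B-A) chamber, and the opposite chamber was sampled over 240 min with buffer replacement. Efflux ratio = Papp,B-A/Papp,A-B. Mean ± SD, n = 3.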

[11] = Protein binding in rat serum at 1 uM after 60 mins by LC/MS-MS; assay type: ADME, cell-free; conditions: read-out: PPB (converted)
[12] = Oral bioavailability in Sprague-Dawley rat at 1 mg/kg; assay type: ADME, organism-based; conditions: in vivo; outline: as §2
[13] = Tmax in Sprague-Dawley rat at 1 mg/kg, po; assay type: ADME, organism-based; set-up: dose 1 mg/kg, route oral; conditions: in vivo; outline: as §2
Cytochrome P450 1A2 = target: T1, Cytochrome P450 1A2 (Homo sapiens, UniProt P05177); experiment: Inhibition of recombinant CYP1A2 after 28 mins; assay type: ADME; outline: as §3
T1 sequence (P05177 whole entry): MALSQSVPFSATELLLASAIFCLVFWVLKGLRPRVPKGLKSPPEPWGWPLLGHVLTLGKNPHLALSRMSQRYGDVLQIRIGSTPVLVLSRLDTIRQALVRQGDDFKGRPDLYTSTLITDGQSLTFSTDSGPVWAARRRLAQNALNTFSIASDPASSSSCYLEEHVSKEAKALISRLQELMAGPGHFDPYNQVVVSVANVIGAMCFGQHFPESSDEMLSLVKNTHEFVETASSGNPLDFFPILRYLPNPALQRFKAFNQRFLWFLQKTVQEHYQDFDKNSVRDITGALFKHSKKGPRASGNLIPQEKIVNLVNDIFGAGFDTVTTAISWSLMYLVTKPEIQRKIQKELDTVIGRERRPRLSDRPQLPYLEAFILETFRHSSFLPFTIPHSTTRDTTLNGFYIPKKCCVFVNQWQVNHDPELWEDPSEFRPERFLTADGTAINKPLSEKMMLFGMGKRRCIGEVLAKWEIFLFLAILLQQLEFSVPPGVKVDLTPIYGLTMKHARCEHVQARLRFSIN

[14] = Ratio of drug level whole brain to plasma in abcb1a-deficient mouse at 1 mg/kg, po after 50 mins
[15] = Plasma clearance in Sprague-Dawley rat at 0.5 mg/kg, iv and 1 mg/kg, po; assay type: ADME, organism-based; outline: as §2
Adenosine receptor A1 = target: T2, Adenosine receptor A1 (Homo sapiens, UniProt P30542); experiment: Displacement of [3H]-DPCPX from human adenosine A1 receptor expressed in CHO cells after 30 mins by scintillation counting; assay type: cell-based
T2 sequence (P30542 whole entry): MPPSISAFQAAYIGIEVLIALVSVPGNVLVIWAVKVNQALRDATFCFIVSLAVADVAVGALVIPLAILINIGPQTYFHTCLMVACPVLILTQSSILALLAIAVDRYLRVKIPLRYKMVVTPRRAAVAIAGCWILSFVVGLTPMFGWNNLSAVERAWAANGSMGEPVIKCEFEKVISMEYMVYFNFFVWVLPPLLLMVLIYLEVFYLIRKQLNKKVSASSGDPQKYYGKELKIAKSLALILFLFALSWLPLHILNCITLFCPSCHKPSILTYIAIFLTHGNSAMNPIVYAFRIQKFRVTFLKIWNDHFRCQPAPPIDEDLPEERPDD
Outline: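 CHO-hA1 membranes at 10.8 μg protein/well, pretreated with adenosine deaminase (2 U/mL, 30 min, 37 C), were incubated with 1 nM [3H]-DPCPX in 50 mM Tris/HCl pH 7.4 for 30 min at 25 C across 10 compound concentrations. Filtration on PEI-soaked GF/B, scintillation counting. Nonspecific binding by CGS15943. Ki by Cheng-Prusoff. Means of ≥2 determinations.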

Cytochrome P450 2D6 = Cytochrome P450 2D6 (Homo sapiens, UniProt P10635); experiment: Inhibition of recombinant CYP2D6 after 45 mins; assay type: ADME; outline: as §3
Sequence of Cytochrome P450 2D6 (P10635 whole entry): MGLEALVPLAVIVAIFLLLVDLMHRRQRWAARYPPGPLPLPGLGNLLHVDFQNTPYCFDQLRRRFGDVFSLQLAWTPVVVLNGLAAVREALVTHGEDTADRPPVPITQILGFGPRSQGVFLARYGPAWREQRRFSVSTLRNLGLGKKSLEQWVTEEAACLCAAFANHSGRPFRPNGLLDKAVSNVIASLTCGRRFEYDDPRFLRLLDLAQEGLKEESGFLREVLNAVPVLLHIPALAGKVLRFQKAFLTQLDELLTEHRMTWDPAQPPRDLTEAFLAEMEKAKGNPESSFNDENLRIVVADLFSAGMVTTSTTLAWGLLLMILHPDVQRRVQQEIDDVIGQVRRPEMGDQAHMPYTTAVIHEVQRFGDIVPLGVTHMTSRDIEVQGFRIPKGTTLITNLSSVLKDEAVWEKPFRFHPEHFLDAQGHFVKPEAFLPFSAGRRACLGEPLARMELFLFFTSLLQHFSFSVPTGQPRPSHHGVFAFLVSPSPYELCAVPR

Cytochrome P450 2C9 = Cytochrome P450 2C9 (Homo sapiens, UniProt P11712); experiment: Inhibition of recombinant CYP2C9 after 45 mins; assay type: ADME
Sequence of Cytochrome P450 2C9 (P11712 whole entry): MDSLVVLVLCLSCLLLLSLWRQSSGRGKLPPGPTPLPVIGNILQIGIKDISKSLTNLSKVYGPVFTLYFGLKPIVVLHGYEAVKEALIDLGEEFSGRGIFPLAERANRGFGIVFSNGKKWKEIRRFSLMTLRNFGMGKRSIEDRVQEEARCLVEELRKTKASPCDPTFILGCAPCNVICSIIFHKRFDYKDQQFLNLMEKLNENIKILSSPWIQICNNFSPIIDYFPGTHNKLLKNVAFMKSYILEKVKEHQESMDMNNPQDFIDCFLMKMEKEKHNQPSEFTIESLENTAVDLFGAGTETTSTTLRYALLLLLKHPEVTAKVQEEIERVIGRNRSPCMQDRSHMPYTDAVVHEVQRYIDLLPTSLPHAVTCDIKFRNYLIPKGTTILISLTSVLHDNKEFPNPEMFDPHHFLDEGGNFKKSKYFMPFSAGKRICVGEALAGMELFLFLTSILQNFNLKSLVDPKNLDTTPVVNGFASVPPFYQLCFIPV

Q: For CC(C)(C)CC(=O)Nc1c(F)cc(C(=O)Nc2nccs2)cc1F, which CL (Hepatocyte [1]) is on record?
A: The CL was 12 mL/min.

Q: What about the CL (Hepatocyte [2]) of the same compound?
A: Its CL is 600 mL/min.

Q: What about the Ki (Adenosine receptor A2a) of the same compound?
A: Its Ki is 0.0059 µM.

Q: What about the half-life [3] of the same compound?
A: Its half-life is 7.8 h.

Q: What about the solubility [4] of the same compound?
A: The solubility was 1 µg/mL (≈ 2.83 µM).

Q: And the IC50 (Cytochrome P450 2C19)?
A: Its IC50 is > 40 µM.

Q: And the Vd [5]?
A: The Vd was 1 L/kg.

Q: What about the Activity (Mus musculus [6]) of the same compound?
A: Its Activity is “Dose-dependent effect”.

Q: What about the ED50 (Mus musculus [6]) of the same compound?
A: Its ED50 is 0.5 mg/kg.

Q: And the CL [7]?
A: The CL was 346 mL/min.

Q: What about the Cmax (Rattus norvegicus) of the same compound?
A: Its Cmax is 878 ng/mL.

Q: What about the Activity (Mus musculus [8]) of the same compound?
A: Its Activity is “Dose-dependent effect”.

Q: What about the ED50 (Mus musculus [8]) of the same compound?
A: Its ED50 is 1.1 mg/kg.

Q: What about the half-life [9] of the same compound?
A: Its half-life is 1.2 h.

Q: What about the Papp B→A at 1 µM [10] of the same compound?
A: The Papp B→A at 1 µM was 67 ×10⁻⁶ cm/s.

Q: And the fraction unbound at 1 h, 1 µM [11]?
A: Its fraction unbound at 1 h, 1 µM is 0.03.

Q: And the bioavailability [12]?
A: Its bioavailability is 88%.

Q: And the Tmax [13]?
A: The Tmax was 0.5 h.

Q: And the IC50 (Cytochrome P450 1A2)?
A: The IC50 was > 40 µM.

Q: What about the Kp at 50 min [14] of the same compound?
A: Its Kp at 50 min is 0.8.

Q: And the clearance [15]?
A: Its clearance is 5 mL/min/kg.

Q: What about the Ki (Adenosine receptor A1) of the same compound?
A: Its Ki is 0.41 µM.

Q: And the IC50 (Cytochrome P450 2D6)?
A: Its IC50 is > 40 µM.

Q: What about the IC50 (Cytochrome P450 2C9) of the same compound?
A: The IC50 was > 40 µM.
